Measurements published in ChEMBL document CHEMBL4622977, “A CNS-Targeting Prodrug Strategy for Nuclear Receptor Modulators” (J Med Chem, 2020).
Values belong to the molecule of their own block, whether it stands above or below them. Activity calls are given as the source filed them. No cut-off for these calls is given here.

How the values were obtained:
[1] = AUC (0.5 to 6 hrs) in C57BL/6 mouse brain assessed as [4-(4-hydroxy-3-iodophenoxy)-3,5-diiodophenyl]acetic acid level at 9.14 umol/kg, ip by LC-MS/MS analysis; type: ADME, organism-based; set-up: dose 9.14 umol/kg, time upper 6 hr, time lower 0.5 hr, route intraperitoneal; details: in vivo
In short: (§1)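 Male wild-type C57BL/6 mice (8−10 weeks, n=3 per time point) received parent drug or equimolar prodrug at […] i.p. in DMSO. Brain and serum were collected at 0.5, 2 and 6 h. Parent acid was quantified by LC-MS/MS against vehicle-tissue standard curves with d₆-sobetirome internal standard. AUC0.5–6 h was computed from the time course; mean ± SEM.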

[2] = Prodrug conversion in C57BL/6 mouse brain assessed as [4-(4-hydroxy-3-iodophenoxy)-3,5-diiodophenyl]acetic acid level at 9.14 umol/kg, ip measured after 1 hr in presence of FAAH inhibitor PF-3845 by LC-MS/MS analysis; type: ADME, organism-based; details: in vivo
In short: (§2)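 Male C57BL/6 mice (n=3) received PF-3845 at 1 mg/kg i.p., then prodrug at […] i.p. 1 h later; comparators received prodrug alone. Vehicle was DMSO. Whole brain was taken 1 h after prodrug and homogenized in water with d₆-sobetirome internal standard. It was extracted with EtOAc/MeCN and parent acid was measured by LC-MS/MS; mean ± SEM, 2-tailed unpaired t test.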

[3] = AUC (0.5 to 6 hrs) in C57BL/6 mouse serum assessed as [4-(4-hydroxy-3-iodophenoxy)-3,5-diiodophenyl]acetic acid level at 9.14 umol/kg, ip by LC-MS/MS analysis; type: ADME, organism-based; set-up: dose 9.14 umol/kg, time 0.5-6 hr, route intraperitoneal; details: in vivo; in short: as §1
[4] = Brain to serum concentration ratio, Kp of the compound in C57BL/6 mouse assessed as [4-(4-hydroxy-3-iodophenoxy)-3,5-diiodophenyl]acetic acid level at 9.14 umol/kg, ip by LC-MS/MS analysis; type: ADME, organism-based
In short: (§3)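 Brain-to-serum ratio Kp was calculated from brain and serum parent-drug AUC0.5–6 h (ng/g*h). These AUCs came from male C57BL/6 mice (n=3 per time point) given parent drug or equimolar prodrug at […] i.p. in DMSO, sampled at 0.5, 2 and 6 h. Parent acid was quantified by LC-MS/MS with d₆-sobetirome internal standard.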

[5] = Prodrug conversion in C57BL/6 mouse brain assessed as 2-(4-(4-hydroxy-3-isopropyl-5-((4-nitrophenyl)ethynyl)-benzyl)-3,5-dimethylphenoxy)acetic acid level at 9.14 umol/kg, ip measured after 1 hr in presence of FAAH inhibitor PF-3845 by LC-MS/MS analysis; type: ADME, organism-based; details: in vivo; in short: as §2
[6] = Brain to serum concentration ratio, Kp of the compound in C57BL/6 mouse assessed as 2-(4-(4-hydroxy-3-isopropyl-5-((4-nitrophenyl)ethynyl)-benzyl)-3,5-dimethylphenoxy)acetic acid level at 9.14 umol/kg, ip by LC-MS/MS analysis; type: ADME, organism-based; in short: as §3
[7] = AUC (0.5 to 6 hrs) in C57BL/6 mouse brain assessed as 2-(4-(4-hydroxy-3-isopropyl-5-((4-nitrophenyl)ethynyl)-benzyl)-3,5-dimethylphenoxy)acetic acid level at 9.14 umol/kg, ip by LC-MS/MS analysis; type: ADME, organism-based; set-up: time upper 6 hr, time lower 0.5 hr, dose 9.14 umol/kg, route intraperitoneal; details: in vivo; in short: as §1
[8] = AUC (0.5 to 6 hrs) in C57BL/6 mouse serum assessed as 2-(4-(4-hydroxy-3-isopropyl-5-((4-nitrophenyl)ethynyl)-benzyl)-3,5-dimethylphenoxy)acetic acid level at 9.14 umol/kg, ip by LC-MS/MS analysis; type: ADME, organism-based; set-up: time 0.5-6 hr, dose 9.14 umol/kg, route intraperitoneal; details: in vivo; in short: as §1
[9] = mouse, in vivo, ip
in vivo = details: C57BL/6, mouse, brain/serum, ip, 9.14 umol/kg
[10] = AUC (0.5 to 6 hrs) in C57BL/6 mouse serum at 9.14 umol/kg, ip by LC-MS/MS analysis; type: ADME, organism-based; set-up: time upper 6 hr, dose 9.14 umol/kg, time lower 0.5 hr, route intraperitoneal; details: in vivo; in short: as §1
[11] = Hepatotoxicity in C57BL/6 mouse assessed effect on Rarres2 gene expression at 9.14 umol/kg, ip administered once daily for 7 days by Trizol reagent based RT-qPCR analysis; details: in vivo, 168 h
Mus musculus [12] = test: In vivo agonist activity at RAR in C57BL/6 mouse assessed upregulation of Adam10 gene expression in brain at 9.14 umol/kg, ip administered once daily for 7 days by Trizol reagent based RT-qPCR analysis; type: functional, organism-based
In short: (§4)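 Male C57BL/6 mice (n=5) were dosed once daily for 7 days i.p. with parent drug at […], equimolar prodrug, or vehicle. The vehicle was 1:1:8 Kolliphor:NMP:water. Target gene expression was compared between groups per tissue by 2-tailed unpaired t test.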

[13] = AUC (0.5 to 6 hrs) in C57BL/6 mouse serum assessed as GW7604 level at 9.14 umol/kg, ip by LC-MS/MS analysis; type: ADME, organism-based; set-up: time lower 0.5 hr, dose 9.14 umol/kg, time upper 6 hr, route intraperitoneal; details: in vivo; in short: as §1
[14] = Prodrug conversion in C57BL/6 mouse brain assessed as GW7604 level at 9.14 umol/kg, ip measured after 1 hr in presence of FAAH inhibitor PF-3845 by LC-MS/MS analysis; type: ADME, organism-based; details: in vivo; in short: as §2
[15] = Brain to serum concentration ratio, Kp of the compound in C57BL/6 mouse assessed as GW7604 level at 9.14 umol/kg, ip by LC-MS/MS analysis; type: ADME, organism-based; in short: as §3
[16] = AUC (0.5 to 6 hrs) in C57BL/6 mouse brain assessed as GW7604 level at 9.14 umol/kg, ip by LC-MS/MS analysis; type: ADME, organism-based; set-up: time 0.5-6 hr, dose 9.14 umol/kg, route intraperitoneal; details: in vivo; in short: as §1
Mus musculus [17] = test: In vivo agonist activity at PPAR in C57BL/6 mouse assessed upregulation of Pgc1-alpha gene expression at 9.14 umol/kg, ip administered once daily for 7 days by Trizol reagent based RT-qPCR analysis; type: functional, organism-based; in short: as §4
[18] = Renal toxicity in C57BL/6 mouse assessed effect on Fasn gene expression in kidney at 9.14 umol/kg, ip administered once daily for 7 days by Trizol reagent based RT-qPCR analysis; type: organism-based; details: in vivo, 168 h; in short: as §4
[19] = Prodrug conversion in C57BL/6 mouse brain assessed as tesaglitazar level at 9.14 umol/kg, ip measured after 1 hr in presence of FAAH inhibitor PF-3845 by LC-MS/MS analysis; type: ADME, organism-based; details: in vivo; in short: as §2
[20] = Brain to serum concentration ratio, Kp of the compound in C57BL/6 mouse assessed as tesaglitazar level at 9.14 umol/kg, ip by LC-MS/MS analysis; type: ADME, organism-based; in short: as §3
[21] = AUC (0.5 to 6 hrs) in C57BL/6 mouse serum assessed as tesaglitazar level at 9.14 umol/kg, ip by LC-MS/MS analysis; type: ADME, organism-based; set-up: time lower 0.5 hr, dose 9.14 umol/kg, time upper 6 hr, route intraperitoneal; details: in vivo; in short: as §1
[22] = AUC (0.5 to 6 hrs) in C57BL/6 mouse brain assessed as tesaglitazar level at 9.14 umol/kg, ip by LC-MS/MS analysis; type: ADME, organism-based; set-up: time upper 6 hr, dose 9.14 umol/kg, time lower 0.5 hr, route intraperitoneal; details: in vivo; in short: as §1
[23] = AUC (0.5 to 6 hrs) in C57BL/6 mouse brain assessed as tazarotenic acid level at 9.14 umol/kg, ip by LC-MS/MS analysis; type: ADME, organism-based; set-up: time lower 0.5 hr, dose 9.14 umol/kg, time upper 6 hr, route intraperitoneal; details: in vivo; in short: as §1
[24] = Prodrug conversion in C57BL/6 mouse brain assessed as tazarotenic acid level at 9.14 umol/kg, ip measured after 1 hr in presence of FAAH inhibitor PF-3845 by LC-MS/MS analysis; type: ADME, organism-based; details: in vivo; in short: as §2
[25] = Brain to serum concentration ratio, Kp of the compound in C57BL/6 mouse assessed as tazarotenic acid level at 9.14 umol/kg, ip by LC-MS/MS analysis; type: ADME, organism-based; in short: as §3
[26] = AUC (0.5 to 6 hrs) in C57BL/6 mouse serum assessed as tazarotenic acid level at 9.14 umol/kg, ip by LC-MS/MS analysis; type: ADME, organism-based; set-up: time lower 0.5 hr, dose 9.14 umol/kg, time upper 6 hr, route intraperitoneal; details: in vivo; in short: as §1

Structure (SMILES): CNC(=O)Cc1cc(I)c(Oc2ccc(O)c(I)c2)c(I)c1
AUC [1]: 155.8 ng·h/g
Drug metabolism [2]: Metabolite_Detected
AUC [3]: 4020 ng·h/g
Kp [4]: 0.039

Structure (SMILES): Cc1cc(SCc2sc(-c3ccc(C(F)(F)F)cc3)nc2C)ccc1OCC(=O)O [GW501516]
AUC [9]: 41.8 ng·h/g
Kp (in vivo): 0.018
AUC [10]: 2330 ng·h/g

Structure (SMILES): CC(C)(Oc1ccc(CCNC(=O)c2ccc(Cl)cc2)cc1)C(=O)O [BEZAFIBRATE]
AUC [9]: 5.5 ng·h/g
Kp (in vivo): 0.013
AUC [10]: 420.7 ng·h/g

Structure (SMILES): CC/C(=C(\c1ccc(O)cc1)c1ccc(/C=C/C(=O)NC)cc1)c1ccccc1
AUC [13]: 17.77 ng·h/g
Drug metabolism [14]: Metabolite_Notdetected
Kp [15]: 1.01
AUC [16]: 18.03 ng·h/g

Structure (SMILES): CCO[C@@H](Cc1ccc(OCCc2ccc(OS(C)(=O)=O)cc2)cc1)C(=O)NC
Activity (Mus musculus [17]): Active
Activity [18]: Non-Toxic
Drug metabolism [19]: Metabolite_Notdetected
Kp [20]: 0.06
AUC [21]: 374.1 ng·h/g
AUC [22]: 21.9 ng·h/g

Further lines, with some results ahead:

Drug metabolism [5]: Metabolite_Notdetected
Kp [6]: 1.5
AUC [7]: 73.8 ng·h/g
AUC [8]: 49.5 ng·h/g
Structure (SMILES): CNC(=O)COc1cc(C)c(Cc2cc(C#Cc3ccc([N+](=O)[O-])cc3)c(O)c(C(C)C)c2)c(C)c1

AUC [9]: 228.2 ng·h/g
Kp (in vivo): 1.35
AUC [10]: 169.3 ng·h/g
Structure (SMILES): CC/C(=C(\c1ccc(O)cc1)c1ccc(/C=C/C(=O)O)cc1)c1ccccc1

AUC [9]: 38.5 ng·h/g
Kp (in vivo): 0.12
AUC [10]: 314.5 ng·h/g
Structure (SMILES): CC1(C)CCSc2ccc(C#Cc3ccc(C(=O)O)cn3)cc21 [TAZAROTENIC ACID]
Activity [11]: Toxic
Activity (Mus musculus [12]): inactive

AUC [23]: 104 ng·h/g
Drug metabolism [24]: Metabolite_Notdetected
Kp [25]: 2.03
AUC [26]: 51.34 ng·h/g
Structure (SMILES): CNC(=O)c1ccc(C#Cc2ccc3c(c2)C(C)(C)CCS3)nc1
Activity [11]: Non-Toxic
Activity (Mus musculus [12]): Active
